Assay [1] has as its system MT4. The assay is described as follows: Concentration of drug that inhibited p24 production by 90% in infected MT-4 cells against HIV-1-WT. The settings on record: Homo sapiens. It counts as functional.
Assay [2] has as its system MT4. The experiment in a line: Concentration of drug that inhibited p24 production by 90% in infected MT-4 cells against HIV-1MF-DLV. It is filed as functional. As to conditions: Homo sapiens.
The test system of assay [3] is Human immunodeficiency virus type 1 reverse transcriptase (Human immunodeficiency virus 1), Q72547 [P236L]. The assay is described as follows: Inhibitory activity against HIV-1 reverse transcriptase (P236L) at 10 uM dose. In outline: (§1)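 Recombinant HIV-1 RT homodimers (wild type or P236L mutant) were tested with compound at a single 10 µM concentration and reported as % inhibition. Reactions ran at 28 °C for 10 min and were stopped with 10% trichloroacetic acid. Acid-precipitated product was collected on glass fibre filters and counted for radioactivity.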

Assay [4] concerns the target Human immunodeficiency virus type 1 reverse transcriptase (Human immunodeficiency virus 1, UniProt Q72547, P236L). The experiment in a line: Inhibition of HIV-1 reverse transcriptase (P236L). Summed up: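 HIV-1 RT homodimers (wild type or P236L) were assayed by radiolabel incorporation at 28 °C for 10 min and stopped with 10% trichloroacetic acid. Acid-insoluble product was filter-captured and counted. IC50 was derived from inhibition measured at eight drug concentrations.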

Assay [5] deals with T1, Human immunodeficiency virus type 1 reverse transcriptase (Human immunodeficiency virus 1, UniProt Q72547). The assay is described as follows: Inhibition of HIV-1 reverse transcriptase (wild type). Summed up: (§2)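 Wild-type HIV-1 RT homodimer run at 28 °C for 10 min. The reaction is stopped with 10% (v/v) trichloroacetic acid, and the acid-precipitated product is collected on glass fiber filters and counted for radioactivity. Compounds are screened as % inhibition at 10 µM, and IC50 values are determined from eight drug concentrations.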

The target of assay [6] is Human immunodeficiency virus type 1 reverse transcriptase (Human immunodeficiency virus 1) (UniProt Q72547). The experiment in a line: Inhibitory activity against HIV-1 reverse transcriptase (wild type) at 10 uM dose. Summed up:
as §1

Assay [7] addresses T1, Human immunodeficiency virus type 1 reverse transcriptase. The assay is described as follows: inhibitory activity against HIV-1 reverse transcriptase (wild type. Summed up:
as §2

pIC50: −log10 of the molar value.

By IC90 is commonly meant the concentration at which the effect reaches the 90% level. A high value points to a need for much substance. What is called inhibition is how much of the control response was suppressed. A word on the pIC50: it is the negative decadic logarithm of the IC50, by convention in mol/L. A low value points to a large IC50.

On to `COc1cccc(CSc2nc(N)cc(Cl)n2)c1`, for which the 90% effect concentration (IC90) was determined as 270 nM with MT4 [1] and 3.21 µM with MT4 [2]. Also, the inhibition in assay [3] came to 97%; in assay [6], 70%. For the same compound, the negative-log IC50 (pIC50) in assay [4] was 6.80; in assay [5], 6.01.
With `Nc1cc(Cl)nc(SCc2cc3c(cc2Cl)OCO3)n1`, the results for the inhibition in assay [3] and in assay [6] were 99% and 98%, respectively. Besides, the pIC50 in assay [4] is 7.80; in assay [7], 7.07.

Values taken from ChEMBL document CHEMBL1131117, “Pyrimidine thioethers: a novel class of HIV-1 reverse transcriptase inhibitors with activity against BHAP-resistant HIV” (J Med Chem, 1998).
